{"data": "Assay results of several laboratories"}
{"Structure (SMILES)": "O=C(Nc1ccccc1-c1ccc(F)c(F)c1)c1nccnc1C(F)(F)F", "organism": "Venturia nashicola", "assay": "microbial growth", "measurement": "EC50", "value": "0.8 µg/mL"}
{"Structure (SMILES)": "Nc1nc(NS(=O)(=O)c2ccccc2)nc(-c2ccc(F)cc2)c1-c1nc2ccccc2s1", "organism": "Enterovirus B", "assay": "plaque formation", "test system": "BGM, B4", "measurement": "IC50", "value": "93 µg/mL"}
{"Structure (SMILES)": "Oc1ccc(/C=C/c2cc(O)cc(O)c2)cc1", "organism": "Leishmania tarentolae", "assay": "parasite growth, resazurin", "conditions": "48 h, promastigote", "measurement": "IC50", "value": "79.8 µM"}
{"Structure (SMILES)": "C/C(O)=C1\\C(=O)C(CC(C)C)N(C(=O)CCCCCc2ccccc2)C1=O (stereo not drawn)", "organism": "Proteus mirabilis", "assay": "microbial growth", "test system": "ATCC25933", "measurement": "MIC", "value": "> 200 µg/mL"}
{"Structure (SMILES)": "CC(C)COC(=O)N[C@H](C(=O)N1CCC[C@H]1C(=O)Nc1cccc(C#CC#Cc2cccc(NC(=O)[C@@H]3CCCN3C(=O)[C@@H](NC(=O)OCC(C)C)C(C)C)c2)c1)C(C)C", "organism": "Hepatitis C virus", "assay": "viral replication, inhibitor, luciferase", "test system": "Huh-5-2, GETYPE1B", "conditions": "72 h, replicon", "measurement": "EC50", "value": "380 nM"}
{"Structure (SMILES)": "CC(=O)OC[C@@]1(C)[C@H]2CC[C@@H]3CN(CCC(C)C)[C@@H](C4=CCOC4=O)C[C@H]3[C@]2(C)CC[C@H]1OC(C)=O", "organism": "unidentified human coronavirus", "assay": "cytopathic effect", "test system": "MRC5", "conditions": "25 µM, 72 h", "measurement": "inhibition", "value": "105%"}
{"Structure (SMILES)": "CCOC(=O)N[C@H](CC(C)C)C(=O)N1CCC[C@@H]1C(=O)Nc1cccc(C#CC#Cc2cccc(NC(=O)[C@H]3CCCN3C(=O)[C@@H](CC(C)C)NC(=O)OCC)c2)c1", "organism": "Hepatitis C virus", "assay": "viral replication, inhibitor, luciferase", "test system": "Huh-5-2, GETYPE1B", "conditions": "72 h, replicon", "measurement": "EC50", "value": "410 nM"}
{"Structure (SMILES)": "Nc1nc(-c2ccccc2)nc2[nH]nc(Nc3ccc(C(F)(F)F)cc3)c12", "organism": "Enterovirus B", "assay": "cytopathic effect", "test system": "HeLa, CVB3", "measurement": "IC50", "value": "0.14 µM"}
{"Structure (SMILES)": "Nc1nc2c(ncn2[C@@H]2O[C@H](CO)[C@@H](F)[C@@H]2F)c(=O)[nH]1", "organism": "Hepatitis C virus", "assay": "viral replication, inhibitor", "test system": "Huh-7", "conditions": "replicon", "measurement": "EC50", "value": "> 10000 nM"}
{"Structure (SMILES)": "Cc1ccc(S(=O)(=O)Nc2ncc(-c3nc4ccccc4s3)c(N)n2)cc1", "organism": "Enterovirus B", "assay": "plaque formation", "test system": "BGM, B4", "measurement": "IC50", "value": "110 µg/mL"}
{"Structure (SMILES)": "CC(=O)OC[C@@]1(C)[C@H]2CC[C@@H]3CN(Cc4cccc5ccccc45)[C@@H](C4=CCOC4=O)C[C@H]3[C@]2(C)CC[C@H]1OC(C)=O", "organism": "unidentified human coronavirus", "assay": "cytopathic effect", "test system": "MRC5", "conditions": "25 µM, 72 h", "measurement": "inhibition", "value": "106%"}
{"Structure (SMILES)": "Cc1ccc(C(=O)CNc2nc(NS(=O)(=O)c3ccccc3)ncc2-c2nc3ccccc3s2)cc1", "organism": "Enterovirus B", "assay": "plaque formation", "test system": "BGM, B4", "measurement": "IC50", "value": "90 µg/mL"}
{"Structure (SMILES)": "N#CC(=Cc1ccccc1O)C1=NC(=O)C(=Cc2cn(-c3ccccc3)nc2-c2ccccc2)S1", "organism": "Acinetobacter baumannii", "assay": "microbial growth, well diffusion", "conditions": "100000 µg/mL", "measurement": "inhibition zone", "value": "25 mm"}
{"Structure (SMILES)": "OC[C@H]1O[C@@H](n2cnc3c(NCc4ccccc4)nc(Cl)nc32)[C@@H](F)[C@@H]1F", "organism": "Hepatitis C virus", "assay": "viral replication, inhibitor", "test system": "Huh-7", "conditions": "replicon", "measurement": "EC90", "value": "9.9 µM"}
{"Structure (SMILES)": "CN[C@H](CC(C)C)C(=O)N[C@H]1C(=O)N[C@@H](CC(N)=O)C(=O)N[C@H]2C(=O)N[C@H]3C(=O)N[C@H](C(=O)N[C@H](C(=O)O)c4cc(O)cc(O)c4-c4cc3ccc4O)[C@H](O)c3ccc(c(Cl)c3)Oc3cc2cc(c3O[C@@H]2O[C@H](CO)[C@@H](O)[C@H](O)[C@H]2O[C@H]2C[C@](C)(N)[C@H](O)[C@H](C)O2)Oc2ccc(cc2Cl)[C@H]1O", "organism": "Acinetobacter baumannii", "assay": "microbial killing, broth dilution", "test system": "BAA747", "measurement": "MBC", "value": "> 128 µM"}
{"Structure (SMILES)": "CCOC(=O)N[C@@H](C(=O)N1CCC[C@H]1C(=O)Nc1cccc(C#CC#Cc2cccc(NC(=O)[C@@H]3CCCN3C(=O)[C@H](NC(=O)OCC)C(C)C)c2)c1)C(C)C", "organism": "Hepatitis C virus", "assay": "viral replication, inhibitor, luciferase", "test system": "Huh-5-2, GETYPE1B", "conditions": "72 h, replicon", "measurement": "EC50", "value": "70 nM"}
{"Structure (SMILES)": "CC(=O)OC[C@@]1(C)[C@H]2CC[C@@H]3CN(Cc4cccs4)[C@@H](C4=CCOC4=O)C[C@H]3[C@]2(C)CC[C@H]1OC(C)=O", "organism": "unidentified human coronavirus", "assay": "cytopathic effect", "test system": "MRC5", "conditions": "25 µM, 72 h", "measurement": "inhibition", "value": "31.2%"}
{"Structure (SMILES)": "Cc1cn([C@H]2C[C@H](N=[N+]=[N-])[C@@H](CO)O2)c(=O)[nH]c1=O", "organism": "Hepatitis C virus", "assay": "viral replication, inhibitor", "test system": "Huh-7", "conditions": "replicon", "measurement": "EC50", "value": "> 10000 nM"}
{"Structure (SMILES)": "N#CC(=Cc1ccc([N+](=O)[O-])cc1)C1=NC(=O)C(=Cc2cn(-c3ccccc3)nc2-c2ccccc2)S1", "organism": "Acinetobacter baumannii", "assay": "microbial growth, well diffusion", "conditions": "100000 µg/mL", "measurement": "inhibition zone", "value": "19 mm"}
{"Structure (SMILES)": "COC(=O)N[C@H](CC(C)C)C(=O)N1CCC[C@H]1C(=O)Nc1cccc(C#CC#Cc2cccc(NC(=O)[C@@H]3CCCN3C(=O)[C@@H](CC(C)C)NC(=O)OC)c2)c1", "organism": "Hepatitis C virus", "assay": "viral replication, inhibitor, luciferase", "test system": "Huh-5-2, GETYPE1B", "conditions": "72 h, replicon", "measurement": "EC50", "value": "0.0686 nM"}
{"Structure (SMILES)": "N#CC(=Cc1cn(-c2ccccc2)nc1-c1ccccc1)C1=NC(=O)CS1", "organism": "Acinetobacter baumannii", "assay": "microbial growth, well diffusion", "conditions": "100000 µg/mL", "measurement": "inhibition zone", "value": "26 mm"}
{"Structure (SMILES)": "CC1(C)OC[C@@]2(C)[C@H]3CC[C@@H]4CN(Cc5ccccc5C5CC5)[C@@H](C5=CCOC5=O)C[C@H]4[C@]3(C)CC[C@H]2O1", "organism": "unidentified human coronavirus", "assay": "cytopathic effect", "test system": "MRC5", "conditions": "25 µM, 72 h", "measurement": "inhibition", "value": "93.2%"}
{"Structure (SMILES)": "Nc1nc(Cl)c2ncn([C@@H]3O[C@H](COC(=O)c4ccccc4)[C@@H](F)[C@@H]3F)c2n1", "organism": "Hepatitis C virus", "assay": "viral replication, inhibitor", "test system": "Huh-7", "conditions": "replicon", "measurement": "EC50", "value": "4700 nM"}
{"Structure (SMILES)": "Cc1ccc(-c2nn(-c3ccccc3)cc2C=c2sc(=CC#N)[nH]c2=O)cc1", "organism": "Acinetobacter baumannii", "assay": "microbial growth, well diffusion", "conditions": "100000 µg/mL", "measurement": "inhibition zone", "value": "14 mm"}
{"Structure (SMILES)": "CC(C)Oc1c(NC(=O)c2ccc(NC(=O)c3ccc(NC(=O)[C@H](CC(N)=O)NC(=O)c4ccc(NC(=O)c5ccc(C#N)cn5)cc4)cc3)c(OC(C)C)c2O)ccc(C(=O)O)c1O", "organism": "Proteus mirabilis", "assay": "microbial growth", "test system": "DSM4479", "measurement": "MIC", "value": "8 µg/mL"}
{"Structure (SMILES)": "CC1(C)OC[C@@]2(C)[C@H]3CC[C@@H]4CN(Cc5ccc(F)c(Cl)c5)[C@@H](C5=CCOC5=O)C[C@H]4[C@]3(C)CC[C@H]2O1", "organism": "unidentified human coronavirus", "assay": "cytopathic effect", "test system": "MRC5", "conditions": "25 µM, 72 h", "measurement": "inhibition", "value": "51.6%"}
{"Structure (SMILES)": "COC(=O)N[C@H](C(=O)N1CCC[C@H]1C(=O)Nc1cccc(C#CC#Cc2cccc(NC(=O)[C@@H]3CCCN3C(=O)[C@@H](NC(=O)OC)C(C)C)c2)c1)C(C)C", "organism": "Hepatitis C virus", "assay": "viral replication, inhibitor, luciferase", "test system": "GETYPE3A", "conditions": "replicon", "measurement": "EC50", "value": "9500 nM"}
{"Structure (SMILES)": "CCCCCCC/C=C/C(=O)N1C(=O)/C(=C(\\O)c2ccc(O)cc2)C(=O)C1CC(C)C (stereo not drawn)", "organism": "Proteus mirabilis", "assay": "microbial growth", "test system": "ATCC25933", "measurement": "MIC", "value": "> 200 µg/mL"}
{"Structure (SMILES)": "Nc1nc(N)c2ncn([C@@H]3O[C@H](CO)[C@@H](F)[C@@H]3F)c2n1", "organism": "Hepatitis C virus", "assay": "viral replication, inhibitor", "test system": "Huh-7", "conditions": "replicon", "measurement": "EC50", "value": "> 10000 nM"}
{"Structure (SMILES)": "Cc1c(NC(=O)CC2=NC(=O)CS2)c(=O)n(-c2ccccc2)n1C", "organism": "Acinetobacter baumannii", "assay": "microbial killing, broth dilution", "measurement": "MBC", "value": "0.25 µg/mL"}
{"Structure (SMILES)": "CCOC(=O)N[C@@H](CC(C)C)C(=O)N1CCC[C@@H]1C(=O)Nc1ccc(C#CC#Cc2ccc(NC(=O)[C@H]3CCCN3C(=O)[C@H](CC(C)C)NC(=O)OCC)cc2)cc1", "organism": "Hepatitis C virus", "assay": "viral replication, inhibitor, luciferase", "test system": "Huh-5-2, GETYPE1B", "conditions": "72 h, replicon", "measurement": "EC50", "value": "5630 nM"}
{"Structure (SMILES)": "CCOC(=O)c1c(N)csc1-c1cn(-c2ccccc2)nc1-c1ccc(C)cc1", "organism": "Acinetobacter baumannii", "assay": "microbial killing, broth dilution", "measurement": "MBC", "value": "0.25 µg/mL"}
{"Structure (SMILES)": "Nc1nc(Cl)c2ncn([C@@H]3O[C@H](CO)[C@@H](F)[C@@H]3F)c2n1", "organism": "Hepatitis C virus", "assay": "viral replication, inhibitor", "test system": "Huh-7", "conditions": "replicon", "measurement": "EC90", "value": "> 10 µM"}
{"Structure (SMILES)": "CC1(C)OC[C@@]2(C)[C@H]3CC[C@@H]4CN(Cc5ccc(I)cc5)[C@@H](C5=CCOC5=O)C[C@H]4[C@]3(C)CC[C@H]2O1", "organism": "unidentified human coronavirus", "assay": "cytopathic effect", "test system": "MRC5", "conditions": "25 µM, 72 h", "measurement": "inhibition", "value": "87.2%"}
{"Structure (SMILES)": "C/C(O)=C1\\C(=O)C(CC(C)C)N(C(=O)C=Cc2ccccc2)C1=O (stereo not drawn)", "organism": "Proteus mirabilis", "assay": "microbial growth", "test system": "ATCC25933", "measurement": "MIC", "value": "> 200 µg/mL"}
{"Structure (SMILES)": "COC(=O)N[C@H](C(=O)N1CCC[C@H]1c1ncc(-c2ccc(-c3ccc(-c4cnc([C@@H]5CCCN5C(=O)[C@@H](NC(=O)OC)C(C)C)[nH]4)cc3)cc2)[nH]1)C(C)C", "organism": "Hepatitis C virus", "assay": "viral replication, inhibitor", "test system": "HEK-293T, GETYPE2A", "conditions": "replicon", "measurement": "EC50", "value": "0.0035 nM"}
